From the RNAGym collection of RNA variant scans (doi:10.1002/anie.201605470)

B1: Osa-1-4 twister ribozyme (parent)
chain: CCGCCUAACACUGCCAAUGCCGGUCCCAAGCCCGGAUAAAAGUGGAGGGGGCGG

Variants of: B1
Assay: self-cleavage, relative activity (ratio to wild type); higher = more cleavage; co-transcriptional
Procedure, shortened: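 Relative activity is the fraction cleaved divided by that of the wild-type ribozyme. The library came from a DNA template for a 54-nucleotide Oryza sativa twister ribozyme, doped at the 48 positions downstream of the cleavage site with 97 % wild-type base and 1 % of each other base. After 2 h of in vitro transcription at 37 °C with co-transcriptional self-cleavage, the RNA was reverse-transcribed with a template-switching oligonucleotide, amplified by PCR and deep-sequenced, and reads with or without upstream sequence gave the cleavage status.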
In the case of CCGCCUAACACUGCCAAUGCCGGUCCCCAACCCGGAUAAAAGUGGAGGGGGCGG [A28C G30A], the self-cleavage is reported as 0.04.
With CCGCCUAACACUGCCAAUGCCGGUCCCCAGCCCGGAUAAAAGAGGAGGGGGCGG [A28C U43A] the self-cleavage was 0.72.
CCGCCUAACACUGCCAAUGCCGGUCCCCAGCCCGGAUAAAAGGGGAGGGGGCGG [A28C U43G] showed a self-cleavage of 0.32.
CCGCCUAACACUGCCAAUGCCGGUCCCCAGCCCGGAUAAAAGCGGAGGGGGCGG [A28C U43C] showed a self-cleavage of 0.33.
CCGCCUAACACUGCCAAUGCCGGUCCCCAGCCCGGAUAAAAGUGGAAGGGGCGG [A28C G47A] gave a self-cleavage of 0.2.
In the case of CCGCCUAACACUGCCAAUGCCGGUCCCCAGCCCGGAUAAAAGUGGACGGGGCGG [A28C G47C], the self-cleavage is reported as 0.08.
Variant CCGCCUAACACUGCCAAUGCCGGUCCCCAGCCCGGAUAAAAGUGGAUGGGGCGG [A28C G47U] has a self-cleavage of 0.19.
CCGCCUAACACUGCCAAUGCCGGCCCCCAGCCCGGAUAAAAGUGGAGGGGGCGG [A28C U24C] gave a self-cleavage of 0.18.
Variant CCGCCUAACACUGCCAAUGCCGGACCCCAGCCCGGAUAAAAGUGGAGGGGGCGG [A28C U24A] has a self-cleavage of 0.14.
In the case of CCGCCUAACACUGCCAAUGCCGGGCCCCAGCCCGGAUAAAAGUGGAGGGGGCGG [A28C U24G], the self-cleavage is reported as 0.05.
With CCGCCUAACACUGCCAAUGCCGGUCCCCAGCCCGGAUAAAAGUGGAGGAGGCGG [A28C G49A] the self-cleavage was 0.16.
In the case of CCGCCUAACACUGCCAAUGCCGGUCCCCAGCCCGGAUAAAAGUGGAGGCGGCGG [A28C G49C], the self-cleavage is reported as 0.07.
Variant CCGCCUAACACUGCCAAUGCCGGUCCCCAGCCCGGAUAAAAGUGGAGGUGGCGG [A28C G49U] has a self-cleavage of 0.13.
Variant CCGCCUAACACUGCCAAUGCCGGUCCCCAGCCCGGAUAAAAUUGGAGGGGGCGG [A28C G42U] has a self-cleavage of 0.08.
For CCGCCUAACACUGCCAAUGCCGGUCCCCAGCCCGGAUAAAAAUGGAGGGGGCGG [A28C G42A], the self-cleavage was 0.43.
CCGCCUAACACUGCCAAUGCCGGUCCCCAGCCCGGAUAAAACUGGAGGGGGCGG [A28C G42C] showed a self-cleavage of 0.12.
With CCGCCUAACACUGCCAAUGCCGGUCCCCAGCCCGGAUAAAAGUUGAGGGGGCGG [A28C G44U] the self-cleavage was 0.75.
In the case of CCGCCUAACACUGCCAAUGCCGGUCCCCAGCCCGGAUAAAAGUAGAGGGGGCGG [A28C G44A], the self-cleavage is reported as 0.95.
CCGCCUAACACUGCCAAUGCCGGUCCCCAGCCCGGAUAAAAGUCGAGGGGGCGG [A28C G44C] gave a self-cleavage of 0.95.
Variant CCGCCUAACACUGCCAAUGCCGGUCCCGAGCCCGGAUAAAAGUGGAGGGGGCGG [A28G] has a self-cleavage of 0.48.
With CCGCCUAACACUGCCAAUGCCGGUCCCGAGCCCGGCUAAAAGUGGAGGGGGCGG [A28G A36C] the self-cleavage was 0.09.
With CCGCCUAACACUGCCAAUGCCGGUCCCGAGCCCGGUUAAAAGUGGAGGGGGCGG [A28G A36U] the self-cleavage was 0.36.
For CCGCCUAACACUGCCAAUGCCGGUCCCGAGCCCGGGUAAAAGUGGAGGGGGCGG [A28G A36G], the self-cleavage was 0.45.
CCGCCUAACACUGCCAAUGCCGGUCCCCAGCCCGGAUAAAAGUGUAGGGGGCGG [A28C G45U] gave a self-cleavage of 0.08.
For CCGCCUAACACUGCCAAUGCCGGUCCCCAGCCCGGAUAAAAGUGAAGGGGGCGG [A28C G45A], the self-cleavage was 0.13.
CCGCCUAACACUGCCAAUGCCGGUCCCCAGCCCGGAUAAAAGUGCAGGGGGCGG [A28C G45C] gave a self-cleavage of 0.03.
Variant CCGCCUAACACUGCCAAUGCCGGUCCCCAGCCUGGAUAAAAGUGGAGGGGGCGG [A28C C33U] has a self-cleavage of 0.86.
For CCGCCUAACACUGCCAAUGCCGGUCCCCAGCCGGGAUAAAAGUGGAGGGGGCGG [A28C C33G], the self-cleavage was 0.07.
In the case of CCGCCUAACACUGCCAAUGCCGGUCCCCAGCCAGGAUAAAAGUGGAGGGGGCGG [A28C C33A], the self-cleavage is reported as 0.12.
For CCGCCUAACACUGCCAAUGCCGGUCCCCAGCCCGGAGAAAAGUGGAGGGGGCGG [A28C U37G], the self-cleavage was 0.98.
Work on CCGCCUAACACUGCCAAUGCCGGUCCCCAGCCCGGACAAAAGUGGAGGGGGCGG [A28C U37C] yielded a self-cleavage of 1.01.
Work on CCGCCUAACACUGCCAAUGCCGGUCCCCAGCCCGGAAAAAAGUGGAGGGGGCGG [A28C U37A] yielded a self-cleavage of 0.74.
Variant CCGCCUAACACUGCCAAUGCCGGUCCCGAGCCCGGAUGAAAGUGGAGGGGGCGG [A28G A38G] has a self-cleavage of 0.22.
In the case of CCGCCUAACACUGCCAAUGCCGGUCCCGAGCCCGGAUCAAAGUGGAGGGGGCGG [A28G A38C], the self-cleavage is reported as 0.21.
CCGCCUAACACUGCCAAUGCCGGUCCCGAGCCCGGAUUAAAGUGGAGGGGGCGG [A28G A38U] showed a self-cleavage of 0.23.
In the case of CCGCCUAACACUGCCAAUGCCGGUCCCCAGCCCGGAUAAAAGUGGAGGGAGCGG [A28C G50A], the self-cleavage is reported as 0.81.
Work on CCGCCUAACACUGCCAAUGCCGGUCCCCAGCCCGGAUAAAAGUGGAGGGCGCGG [A28C G50C] yielded a self-cleavage of 1.
With CCGCCUAACACUGCCAAUGCCGGUCCCCAGCCCGGAUAAAAGUGGAGGGUGCGG [A28C G50U] the self-cleavage was 0.98.
In the case of CCGCCUAACACUGCCAAGGCCGGUCCCCAGCCCGGAUAAAAGUGGAGGGGGCGG [A28C U18G], the self-cleavage is reported as 1.01.
For CCGCCUAACACUGCCAACGCCGGUCCCCAGCCCGGAUAAAAGUGGAGGGGGCGG [A28C U18C], the self-cleavage was 0.72.
Variant CCGCCUAACACUGCCAAAGCCGGUCCCCAGCCCGGAUAAAAGUGGAGGGGGCGG [A28C U18A] has a self-cleavage of 0.96.
CCGCCUAUCACUGCCAAUGCCGGUCCCGAGCCCGGAUAAAAGUGGAGGGGGCGG [A28G A8U] showed a self-cleavage of 0.07.
CCGCCUAGCACUGCCAAUGCCGGUCCCGAGCCCGGAUAAAAGUGGAGGGGGCGG [A28G A8G] gave a self-cleavage of 0.19.
Work on CCGCCUACCACUGCCAAUGCCGGUCCCGAGCCCGGAUAAAAGUGGAGGGGGCGG [A28G A8C] yielded a self-cleavage of 0.05.
In the case of CCGCCUAACACUGCCAAUGCCGGUCCCCAGCCCCGAUAAAAGUGGAGGGGGCGG [A28C G34C], the self-cleavage is reported as 0.38.
In the case of CCGCCUAACACUGCCAAUGCCGGUCCCCAGCCCAGAUAAAAGUGGAGGGGGCGG [A28C G34A], the self-cleavage is reported as 0.69.
Work on CCGCCUAACACUGCCAAUGCCGGUCCCCAGCCCUGAUAAAAGUGGAGGGGGCGG [A28C G34U] yielded a self-cleavage of 0.51.
CCGCCUAACACUGCCAAUGCCGGUCCCCAGCUCGGAUAAAAGUGGAGGGGGCGG [A28C C32U] showed a self-cleavage of 0.11.
Work on CCGCCUAACACUGCCAAUGCCGGUCCCCAGCGCGGAUAAAAGUGGAGGGGGCGG [A28C C32G] yielded a self-cleavage of 0.1.
